Experimental findings from PMC5515376 (Nature, 2016) are described below.

The nature of data set [1]: Metabolic stability assay, mouse liver microsomes. The data set is classed as in vitro ADME. In short, it runs like this: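 Liver microsomes (0.2 mg ml−1) were incubated with compound (0.5 and 5 µM) plus NADPH for 0, 10 and 90 min. Human microsomes or mouse CD-1 microsomes were used, as named in each line. Compound depletion was measured by LC–MS/MS and used to estimate Km, Vmax and half-life.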
For orientation: Liver microsomes are a subcellular fraction often used to study metabolism.

The next data set addresses hERG channel (Homo sapiens, UniProt Q12809). Briefly: hERG channel inhibition assay. The class given is cell-based. Conditions: read-out: hERG IC50; IKr. In short, it runs like this:
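hERG current was measured in hERG-expressing cell lines by automated patch clamp (QPatch-HTX).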

For data set [2], the system named is P. falciparum (NF54) liver stage. Briefly: In vitro P. falciparum liver-stage assay. The data set is classed as cell-based, Plasmodium falciparum.
For a further data set, the system named is P. falciparum Dd2. The class given is cell-based, Plasmodium falciparum. Particulars: Dd2 cultures, inocula 10^5 to 10^9, 20 nM (EC90), 60 days.

A word on the IC50: it is the concentration at which inhibition is half-maximal. A word on the EC50: it is the midpoint of the concentration-response curve.

Sequence of hERG channel (Q12809 whole entry): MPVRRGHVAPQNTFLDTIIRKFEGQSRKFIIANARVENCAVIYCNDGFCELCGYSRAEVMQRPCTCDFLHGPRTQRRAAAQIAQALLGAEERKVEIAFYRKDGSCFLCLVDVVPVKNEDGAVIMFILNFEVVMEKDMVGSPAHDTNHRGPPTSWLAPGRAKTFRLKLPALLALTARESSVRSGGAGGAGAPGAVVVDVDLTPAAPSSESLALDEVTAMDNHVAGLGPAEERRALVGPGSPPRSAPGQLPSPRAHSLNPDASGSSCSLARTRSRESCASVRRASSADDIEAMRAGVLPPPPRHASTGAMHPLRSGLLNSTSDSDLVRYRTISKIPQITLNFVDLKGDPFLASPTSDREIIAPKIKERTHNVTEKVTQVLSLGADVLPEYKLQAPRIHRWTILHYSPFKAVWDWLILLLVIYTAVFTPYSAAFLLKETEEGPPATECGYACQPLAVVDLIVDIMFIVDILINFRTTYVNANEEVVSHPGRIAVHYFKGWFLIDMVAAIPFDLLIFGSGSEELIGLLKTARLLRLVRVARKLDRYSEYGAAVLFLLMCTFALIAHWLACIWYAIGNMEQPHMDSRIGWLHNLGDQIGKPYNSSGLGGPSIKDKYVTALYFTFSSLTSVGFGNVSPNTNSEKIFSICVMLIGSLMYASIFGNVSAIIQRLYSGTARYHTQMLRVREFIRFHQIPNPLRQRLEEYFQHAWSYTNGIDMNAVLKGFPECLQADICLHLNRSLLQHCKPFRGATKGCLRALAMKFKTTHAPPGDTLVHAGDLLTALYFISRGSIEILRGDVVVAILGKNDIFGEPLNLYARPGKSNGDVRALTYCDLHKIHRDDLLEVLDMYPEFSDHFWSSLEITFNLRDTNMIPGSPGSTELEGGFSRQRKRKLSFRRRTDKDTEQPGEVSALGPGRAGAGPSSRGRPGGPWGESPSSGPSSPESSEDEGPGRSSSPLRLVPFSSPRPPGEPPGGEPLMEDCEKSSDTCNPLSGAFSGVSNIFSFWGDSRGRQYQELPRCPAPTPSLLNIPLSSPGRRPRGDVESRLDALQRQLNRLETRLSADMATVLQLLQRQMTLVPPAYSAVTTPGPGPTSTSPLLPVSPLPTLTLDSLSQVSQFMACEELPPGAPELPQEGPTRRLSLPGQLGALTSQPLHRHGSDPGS

Take `COc1ccc(NC(=O)N2CCCCN3[C@H](CN(C)C)[C@H](c4ccc(C#Cc5ccccc5)cc4)[C@@H]3C2)cc1` [BRD7929]: in data set [1], the “Mouse Clint” value is listed as 21 µL/min/mg. The IC50 at hERG channel came to 2100 nM. Also, the midpoint of the response in data set [2], the EC50, lay at 340 nM. Moreover, in the data set on P. falciparum Dd2, the “Recrudescence / resistance under constant drug pressure” value is on record as “No recrudescence”.
